Sampled rows, rich in hits. Any-hit rate of the full collection: about 3%.
S100A4 inh HTS: inhibitors of human S100A4 binding to myosin IIA peptide; P26447; S100A4/TAMRA-MyoIIA peptide fluorescence polarization; inhibition, % at 10.7 µM; 360,000 tested, 0.14% active; AID 652163;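 active means mean inhibition of at least 70% across replicates, with every replicate also reaching that level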
Target sequence (P26447 whole entry, looked up): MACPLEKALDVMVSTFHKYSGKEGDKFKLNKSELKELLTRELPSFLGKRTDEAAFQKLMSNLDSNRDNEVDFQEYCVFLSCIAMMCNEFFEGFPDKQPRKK
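System – human S100A4 monomer protein, biochemical binding assay · Buffer or medium – Calcium-containing HEPES buffer, pH 7.2 · Timing – 5 min between mix addition and reading · Also added – TAMRA-labelled myosin IIA heavy-chain peptide probe, 5 nM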
SIRT5 inh: sirtuin-5 (human) deacylase inhibition; Purified SirT5, succinyl-peptide AMC, trypsin-coupled fluorescence; AID 652115; inhibition, % at 15 µM; 330,000 tested, 1.1% active; Q9NXA8; in the data active means inhibition above about 15%
Target sequence (Q9NXA8 whole entry, looked up): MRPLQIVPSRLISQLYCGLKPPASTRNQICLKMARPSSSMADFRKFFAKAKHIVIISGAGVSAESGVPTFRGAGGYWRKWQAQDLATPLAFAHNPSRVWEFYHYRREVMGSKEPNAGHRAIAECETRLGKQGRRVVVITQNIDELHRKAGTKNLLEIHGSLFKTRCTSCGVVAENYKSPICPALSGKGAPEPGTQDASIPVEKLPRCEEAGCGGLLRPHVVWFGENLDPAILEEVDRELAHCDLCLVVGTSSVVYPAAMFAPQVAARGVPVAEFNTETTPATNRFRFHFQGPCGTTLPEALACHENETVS
rRNA inh HTS: inhibits bacterial ribosomal RNA function over humanized ribosomes; E. coli WT GFP vs humanized-ribosome RFP mutants, fluorescence, 24 h; active compounds read low; DMSO median 0, no signal -100; GFP signal change (wild-type ribosome), % (concentration not given with the values); 350,000 tested, 1.6% active;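 active means significant combined selectivity score with lowered wild-type GFP, culture density cut under 30%, mutant RFP and density less affected; inactive means any of these conditions unmet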
C2C12 statin: suppressors of simvastatin-induced myotoxicity in C2C12 myotubes. rescue of ATP level, % at 7.49 µM. 330,000 tested, 0.78% active. AID 602340. ATP luminescence, 48 h; scaled: DMSO 0, geranylgeraniol control 100;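 active means mean ATP rescue above about 67%, or every replicate alone reaching that limit, limit read from the data, passing the limit was not always enough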;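 further: myotubes were challenged with 10 µM simvastatin during compound exposure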
PGC1a acetyl inh: PGC1a acetylation modulation, inhibitor mode; inhibition, % at 15.6 µM; U2OS PGC1a acetylation, AlphaScreen anti-acetyl-lysine; with virally co-expressed GCN5 acetyltransferase; 350,000 tested, 0.17% active;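 active means every replicate shows inhibition of at least 40%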;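 further: 0% = neutral control wells and 100% = positive control wells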
Cneo AK release: Cryptococcus neoformans lysis via adenylate kinase release; 360,000 tested, 0.2% active; lysis activity, % at 15 µM; C. neoformans lysis, adenylate kinase release luminescence, 4 h; normalised: neutral wells 0, clomiphene wells 100;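 active means mean lysis activity across replicates of at least 80%, whatever share of replicates individually reach that level; inactive means mean lysis activity below 80%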
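Test system: log-phase Cryptococcus neoformans yeast cells. Input: 5 × 10^6 yeast cells/mL. Medium: fresh YPD growth medium. Doses: single dose. Incubation: static 4 h at 37 °C with compound, 1 h detection. Measured by: luminescent adenylate kinase detection reagent. Read-out: signal increase indicating cell lysis. Benchmarks: Clomiphene.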
Starred values were filed as active, the others as inactive; ! = not confirmed by another sample.

`CCCC(=O)Nc1ccc2c(c1)C(=O)N(C)C[C@H](OC)[C@@H](C)CN(Cc1ccccc1)[C@H](C)CO2` gave S100A4 inh HTS 0, SIRT5 inh -1, rRNA inh HTS -8, C2C12 statin 14, PGC1a acetyl inh -6 and Cneo AK release -3.
`CC(C)(C)NS(=O)(=O)c1ccc(OCC(=O)NCCC2=CCCCC2)cc1` gave S100A4 inh HTS 2, SIRT5 inh 2, rRNA inh HTS -1, C2C12 statin -4 and Cneo AK release -2.
Screening CCn1nnc(NC(=S)NC(=O)c2ccc(-c3cccc(Cl)c3)o2)n1 returned S100A4 inh HTS 0, SIRT5 inh -2, rRNA inh HTS -21*, PGC1a acetyl inh 7 and Cneo AK release 4.
CC1c2ccsc2CCN1S(=O)(=O)c1cccs1 (centres undefined) was read as S100A4 inh HTS -5, SIRT5 inh 0 and rRNA inh HTS -29*.
`O=C(c1ccccc1)N1CCN(C(=O)c2ccc(OC(F)(F)F)cc2)CC1` gave C2C12 statin 98*, PGC1a acetyl inh -4 and Cneo AK release -4.
CCCC(=O)N1CCN(c2ccc(NC(=S)NC(=O)c3cccc(C)c3)cc2)CC1 was read as S100A4 inh HTS 4, SIRT5 inh -5, rRNA inh HTS -20*, PGC1a acetyl inh -17 and Cneo AK release 3.
For CCC(=O)N1[C@H](CN(C)C(C)=O)[C@@H](c2ccc(-c3ccccc3)cc2)[C@@H]1CO the results were S100A4 inh HTS 2, SIRT5 inh 0, rRNA inh HTS -5, C2C12 statin 3, PGC1a acetyl inh 16 and Cneo AK release 4.
CC(C)C(=O)N1CCN(c2cc(N3CCN(C)CC3)c(F)cc2[N+](=O)[O-])CC1 was read as S100A4 inh HTS -4, rRNA inh HTS 10 and PGC1a acetyl inh 24.
Screening COc1ccc(S(=O)(=O)Nc2ccc3c(c2)C(=O)N([C@@H](C)CO)C[C@@H](C)[C@H](CN(C)C(=O)Nc2ccccc2)OCCCC[C@@H](C)O3)cc1 returned S100A4 inh HTS 103*, SIRT5 inh -1, rRNA inh HTS -2, C2C12 statin 8, PGC1a acetyl inh -9 and Cneo AK release -1.
CC(=O)c1cccc(NC(=O)N2CCCC2C(=O)Nc2cc(C)ccc2C)c1 (centres undefined) was read as C2C12 statin 115*, PGC1a acetyl inh -19 and Cneo AK release -2.
`C=CCNC(=O)CN1CCC(c2nc3ccccc3[nH]2)CC1` gave S100A4 inh HTS -1, SIRT5 inh -4, rRNA inh HTS 19, C2C12 statin -2, PGC1a acetyl inh -1 and Cneo AK release -1.
For CN(CC(=O)Nc1ccc(F)cc1)C(=O)Cn1cnc2ccc([N+](=O)[O-])cc2c1=O the results were S100A4 inh HTS -4, SIRT5 inh 24*, rRNA inh HTS 18, C2C12 statin -4, PGC1a acetyl inh 2 and Cneo AK release 0.
Screening O=C(c1ccc(Cl)c(S(=O)(=O)N2CCCCC2)c1)N1CCN(c2ccccc2)CC1 returned S100A4 inh HTS 3, SIRT5 inh 3, PGC1a acetyl inh 3 and Cneo AK release -3.
For COc1ccccc1NC(=O)Cn1cc(C(=O)c2ccco2)c2ccccc21 the results were S100A4 inh HTS -6, SIRT5 inh -1, rRNA inh HTS -26*, C2C12 statin 2, PGC1a acetyl inh -5 and Cneo AK release 1.
`C[C@H](CO)N1C[C@H](C)[C@H](CN(C)C)Oc2ccc(NS(=O)(=O)c3ccccc3)cc2CC1=O` gave S100A4 inh HTS 95*, SIRT5 inh 5, rRNA inh HTS 2, C2C12 statin -11, PGC1a acetyl inh 0 and Cneo AK release 46.
`C[C@H](CO)N1C[C@H](C)[C@H](CN(C)CC2CC2)OCc2cnnn2CCCC1=O` gave S100A4 inh HTS 3, SIRT5 inh 1, rRNA inh HTS 1, C2C12 statin -9, PGC1a acetyl inh -1 and Cneo AK release -1.
For CC[C@@H]1CC=CC[C@H](C)Oc2ccccc2C(=O)N(C)[C@@H](Cc2ccccc2)C(=O)N1 (mixture of isomers) the results were rRNA inh HTS -9.
Cc1cc2c(N=O)c(NO)ccc2[nH]1 was read as C2C12 statin 80*, PGC1a acetyl inh -74 and Cneo AK release 1.
`O=C1C(=O)N(Cc2cccnc2)C(c2ccccn2)/C1=C(/O)c1ccccc1` (centres undefined) gave C2C12 statin 135*, PGC1a acetyl inh 2 and Cneo AK release 0.
Cc1cc(NC(=O)CS(=O)(=O)c2cn(Cc3ccccc3Cl)c3ccccc23)no1 was read as C2C12 statin -7, PGC1a acetyl inh -6 and Cneo AK release 6.
Screening CC(C)(C)Cc1nc2ccccc2n1CCc1ccccc1 returned C2C12 statin 6, PGC1a acetyl inh -20 and Cneo AK release 11.
Screening Cc1noc(C)c1S(=O)(=O)N(C)C[C@H]1OCCCC[C@@H](C)Oc2ccc(NC(=O)NC3CCCCC3)cc2C(=O)N([C@H](C)CO)C[C@@H]1C returned S100A4 inh HTS 12, SIRT5 inh -3, rRNA inh HTS 5, PGC1a acetyl inh 7 and Cneo AK release 1.
CN(C)c1nc(Oc2ccc(C(=O)OCC(=O)Nc3ccccc3)cc2)nc(N(C)C)n1 was read as C2C12 statin 119*, PGC1a acetyl inh 9 and Cneo AK release 6.
CN(Cc1cccc(F)c1)C(=O)c1ccc2c(=O)n3c(nc2c1)CCC3 was read as S100A4 inh HTS 1, SIRT5 inh 3, rRNA inh HTS 4, C2C12 statin 3 and Cneo AK release 1.

Assay outcomes from PubChem BioAssay.
